Assay outcomes (PubChem BioAssay)
SR-BI uptake up: activators of SR-BI mediated DiI-HDL uptake, primary screen, ldlA[mSR-BI] CHO cells, DiI fluorescence; 320,000 tested, 0.096% active; AID 504775, 2011; 3 h; 100 = double the neutral-control signal; activation, % at 12.5 µM;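 active = mean replicate activation of at least 60% and every replicate at or above 60%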;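 note: 0% = median plate neutral-control signal and 100% = twice that signal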
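Material – SR-BI-overexpressing, LDLR-lacking CHO cells · Medium – BSA-supplemented, HEPES-buffered Ham's F12, pH 7.4 · Doses – single concentration · Times – compound with DiI-HDL co-incubation, 3 h at 37 °C · Measured by – bottom-read fluorescence, 550/595 nm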
miR122 inh: miR-122 Renilla sensor signal increase in Huh7, primary screen, miR-122 inhibitor project, cell-based, single point, plate reader; AID 602342, 2012; Huh7 miR-122 Renilla luciferase sensor, 48 h; neutral wells = 0, positive control = 100; activation (reporter increase), % at 12.5 µM; 340,000 tested, 0.3% active;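 active = mean replicate activation score at least 90 and every replicate individually at or above 90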;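 note: higher luciferase means less miR-122 activity so hits act as miR-122 inhibitors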
ARNT TACC3 PPI: disruptors of ARNT/TACC3 protein interaction, primary screen, biochemical, AlphaScreen, single concentration; AlphaScreen His-ARNT PAS-B/GST-TACC3 binding, luminescence; TACC3 fragment carries E629A point mutation; inhibition, % at 9.99 µM; 390,000 tested, 0.66% active;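 active = mean inhibition of replicates at least 50% and at least half of replicates each reaching 50%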;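 note: 0% = complete ARNT plus TACC3 wells and 100% = ARNT alone without TACC3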
SR-BI HDL uptake: inhibitors of SR-BI mediated HDL lipid uptake, primary screen, ldlA[mSR-BI] cells, fluorescence, single point | AID 488896, 2010 | inhibition, % at 12.5 µM | Scavenger receptor class B member 1 (Mus musculus), Q61009 | ldlA[mSR-BI] CHO cells, DiI-HDL uptake fluorescence, 3 h | 320,000 tested, 0.96% active;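 active = mean replicate inhibition of at least 70% and a set share of replicates each scoring 70 or more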;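 note: 0% = median of neutral control wells and 100% = median of positive control wells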
Target sequence (Q61009 whole entry, looked up): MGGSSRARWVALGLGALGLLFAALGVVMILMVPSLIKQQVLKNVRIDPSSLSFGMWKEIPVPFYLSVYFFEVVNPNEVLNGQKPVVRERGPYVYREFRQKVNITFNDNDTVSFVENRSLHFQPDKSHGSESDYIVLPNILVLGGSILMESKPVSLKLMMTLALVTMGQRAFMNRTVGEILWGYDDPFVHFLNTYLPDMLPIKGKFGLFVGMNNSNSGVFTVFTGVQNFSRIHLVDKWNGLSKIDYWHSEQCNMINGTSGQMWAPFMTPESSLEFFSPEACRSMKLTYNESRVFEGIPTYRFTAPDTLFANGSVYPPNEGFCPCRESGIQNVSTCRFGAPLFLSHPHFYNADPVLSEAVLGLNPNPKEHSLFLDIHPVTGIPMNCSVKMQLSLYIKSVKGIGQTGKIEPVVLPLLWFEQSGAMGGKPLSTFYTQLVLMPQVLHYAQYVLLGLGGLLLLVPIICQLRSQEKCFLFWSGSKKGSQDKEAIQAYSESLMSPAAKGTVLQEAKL
CAL PDZ FP-1: untagged CAL PDZ binding inhibitors, primary screen, biochemical, fluorescence polarization, HTS; purified CAL PDZ, TMR-peptide fluorescence polarization, 1 h; 300,000 tested, 0.92% active; inhibition, % at 24.9 µM; Golgi-associated PDZ and coiled-coil motif-containing protein (Homo sapiens), Q9HD26;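 active = mean inhibition of at least 30% with at least half of replicates also reaching 30%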;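 note: 0% = DMSO neutral control and 100% = excess unlabeled competitor peptide PRC23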
CAL PDZ FP-2: CAL PDZ peptide-binding inhibitors, primary screen, biochemical, fluorescence polarization, Cer-tagged CAL PDZ, HTS; Golgi-associated PDZ and coiled-coil motif-containing protein (Homo sapiens), Q9HD26; purified CAL PDZ, TMR-peptide fluorescence polarization, 1 h; inhibition, % at 20 µM; 330,000 tested, 0.02% active; AID 504414, 2011;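 active = highest replicate inhibition of at least 40%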;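 note: plate controls were DMSO neutral control wells for no effect and unlabeled competitor peptide control wells for full effect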
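material = purified tagged CAL PDZ domain construct (CerCALP) | buffer or medium = sodium phosphate/NaCl buffer pH 7.4 with TCEP, IgG, Thesit | reagent = TMR-labelled reporter peptide T*-PRC34 bound in PDZ groove | incubation = 1 h room-temperature incubation prior to read | measured by = fluorescence polarization (mP) | evaluation = percent inhibition from loss of millipolarization | control set = unlabelled peptide and DMSO controls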
* = called active by the depositor; [ ] = remark or other dose. Shown are actives, neighbours in structure and some others; about 2.1% of the full set was active somewhere.

`O=C(COC(=O)c1cc([N+](=O)[O-])ccc1N1CCOCC1)c1ccc(OC(F)F)cc1OC(F)F` gave SR-BI uptake up -76.2, ARNT TACC3 PPI 1.4, SR-BI HDL uptake 76.2*, CAL PDZ FP-1 6.7 and CAL PDZ FP-2 -2.1.
`C[C@H](CO)N1C[C@H](C)[C@@H](CN(C)S(=O)(=O)c2cn(C)cn2)Oc2ccc(NC(=O)Nc3ccc(F)cc3)cc2CC1=O` gave miR122 inh 2.0[16.7 µM].
Screening COc1ccc(/C=N/NC(=O)c2cccc(NC(=O)c3ccccc3Cl)c2)cc1 returned SR-BI uptake up -22.1, miR122 inh 14.9, SR-BI HDL uptake 22.1 and CAL PDZ FP-2 -4.0.
O=C(Nc1ccccc1F)N1C[C@@H]2[C@H](c3ccccc31)[C@@H](CO)N2C(=O)c1ccccc1F was read as miR122 inh 50.0[16.7 µM] and ARNT TACC3 PPI 1.5.
For O=S(=O)(O)c1cc(O)c(N=Nc2ccc(O)cc2O)c2ccccc12 the results were SR-BI uptake up -35.6, miR122 inh -5.0, ARNT TACC3 PPI 93.5*, SR-BI HDL uptake 35.6, CAL PDZ FP-1 8.5 and CAL PDZ FP-2 2.9.
For O=C(O)c1c[nH]n2c(=S)ncnc12 the results were miR122 inh -13.4.
Screening CN(C)c1ccc2c(c1)[C@H]1C[C@H](CC(=O)N3CCc4ccccc4C3)O[C@@H](CO)[C@H]1O2 returned miR122 inh -11.7[16.7 µM] and ARNT TACC3 PPI 6.2.
`Oc1ccccc1-c1nnc(SCCN2CCOCC2)n1Cc1ccccc1` gave SR-BI uptake up -57.8, miR122 inh 240.7*, ARNT TACC3 PPI -0.5, SR-BI HDL uptake 57.8, CAL PDZ FP-1 55.7* and CAL PDZ FP-2 -1.8.
Cc1cc(Br)cc(Cl)c1OC(=O)c1ccncc1 was read as SR-BI uptake up -5.5, miR122 inh 3.1, ARNT TACC3 PPI -4.6, SR-BI HDL uptake 5.5, CAL PDZ FP-1 47.2* and CAL PDZ FP-2 -1.9.
For O=C(C1CC1)N1CCCCN2[C@H](C1)[C@@H](c1ccc(C#CC3(O)CCCC3)cc1)[C@@H]2CO the results were miR122 inh -25.3[16.7 µM] and ARNT TACC3 PPI -3.7.
For CN(C)CC(=O)Nc1ccc2c(c1)[C@@H]1C[C@@H](CC(=O)NC3CCCC3)O[C@@H](CO)[C@@H]1O2 the results were miR122 inh -2.3[16.7 µM] and ARNT TACC3 PPI -2.1.
Screening O=C(C[C@@H]1C[C@H]2c3cc(NS(=O)(=O)c4ccc(F)cc4)ccc3O[C@H]2[C@H](CO)O1)NCc1ccc(Oc2ccccc2)cc1 returned miR122 inh 150.2*[16.7 µM] and ARNT TACC3 PPI 2.9.
C[C@@H]1CN([C@H](C)CO)C(=O)c2cc(NC(=O)CCC(F)(F)F)ccc2O[C@@H](C)CCCCO[C@@H]1CN(C)S(=O)(=O)c1cn(C)cn1 was read as miR122 inh 7.2[16.7 µM] and ARNT TACC3 PPI -8.9.
Screening CCc1ccccc1NC(=O)CC1SCCNC1=O (stereo not drawn) returned SR-BI uptake up 26.8, ARNT TACC3 PPI -2.9, SR-BI HDL uptake -26.8, CAL PDZ FP-1 32.0* and CAL PDZ FP-2 -1.4.
For CCOc1cc(-c2nc(-c3ccncc3)no2)cc(OCC)c1OCC the results were SR-BI uptake up -23.3, ARNT TACC3 PPI 2.5, SR-BI HDL uptake 23.3, CAL PDZ FP-1 -1.7 and CAL PDZ FP-2 -2.7.
`CCCNC(=O)C[C@@H]1C[C@@H]2c3cc(NC(=O)CC4CC4)ccc3O[C@@H]2[C@@H](CO)O1` gave miR122 inh 4.6[16.7 µM] and ARNT TACC3 PPI -11.3.
For CCN(CC)CC(=O)Nc1ccc2c(c1)Nc1ccccc1CC2 the results were SR-BI uptake up -81.6, miR122 inh 9.6, ARNT TACC3 PPI 22.0, SR-BI HDL uptake 81.6* and CAL PDZ FP-1 -1.1.
Screening COCCCNC(=S)NNC(=O)c1csc(C)n1 returned SR-BI uptake up 8.0, ARNT TACC3 PPI 56.6*, SR-BI HDL uptake -8.0, CAL PDZ FP-1 -1.2 and CAL PDZ FP-2 -0.6.
Screening O=C(C[C@@H]1CC[C@H]2[C@@H](COC[C@@H](O)CN2Cc2ccc(Cl)cc2)O1)Nc1nccs1 returned miR122 inh -3.6[16.7 µM] and ARNT TACC3 PPI -7.3.
CN1C(=O)c2cc(NC(=O)c3ccc(F)c(F)c3)ccc2OC[C@H]2O[C@@H](CC(=O)N[C@@H]3CCN(Cc4ccccc4)C3)CC[C@@H]21 was read as ARNT TACC3 PPI 3.7.
Screening O=C(CSc1nnc(NC2CCCCC2)s1)Nc1ccc2c(c1)C(=O)c1ccccc1C2=O returned SR-BI uptake up -72.6, SR-BI HDL uptake 72.6*, CAL PDZ FP-1 0.9 and CAL PDZ FP-2 -1.1.
For O=C(C[C@H]1C[C@@H]2c3cc(NC(=O)CC4CC4)ccc3O[C@@H]2[C@@H](CO)O1)NCc1cccc(F)c1 the results were miR122 inh 1.4[16.7 µM] and ARNT TACC3 PPI active.
For CCOc1ccc(C(=O)NC2CC(C)(C)NC(C)(C)C2)cc1 the results were SR-BI uptake up -17.6, miR122 inh -3.2, ARNT TACC3 PPI -1.4, SR-BI HDL uptake 17.6, CAL PDZ FP-1 -3.1 and CAL PDZ FP-2 -0.8.
Screening CCn1cc(/C=N\NC(=O)c2csc3ccccc23)c(C)n1 returned SR-BI uptake up -30.2, miR122 inh -2.2, ARNT TACC3 PPI 2.4, SR-BI HDL uptake 30.2 and CAL PDZ FP-1 31.6*.
For CC(=O)c1nccs1 the results were SR-BI uptake up -4.1, miR122 inh 2.2, SR-BI HDL uptake 4.1, CAL PDZ FP-1 32.5* and CAL PDZ FP-2 0.1.
